One experiment relates to cancer cell lines. Put plainly: Anti-proliferation, comparison of BMX-IN-1 with QL-X-138. As to conditions: Supplemental Table 3. Type of experiment: cell-based.
The test system of a further experiment is RV-1. Put plainly: Anti-proliferation assay. The format is cell-based. The method, boiled down:
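RV-1 cells grown in DMEM with 10% FBS and 1% penicillin-streptomycin, seeded at 2500–3000/well for 12 h, then exposed to test compound at various concentrations for 72 h. Viability read by CellTiter-Glo luminescence and normalized to DMSO controls. Values are the mean of three independent measurements, with standard error <20%, and GI50 was derived by curve fitting.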

For another experiment, the system named is DU-145. Put plainly: Anti-proliferation assay. Type of experiment: cell-based.
The test system of the next experiment is HCT-116. Put plainly: Anti-proliferation assay. Type of experiment: cell-based.
The next experiment has as its system HeLa. Put plainly: Anti-proliferation assay. The format is cell-based.
The test system of the next experiment is K562. Put plainly: Anti-proliferation assay. The format is cell-based.
The test system of the next experiment is TMD8. As to the kind of experiment: Anti-proliferation assay. Type of experiment: cell-based.
The next experiment deals with U2932. Put plainly: Anti-proliferation assay. The format is cell-based.
In a further experiment the test system is Ramos. Put plainly: Anti-proliferation assay. The format is cell-based. The note with it: B-lymphoma, 72 hours.
For the next experiment, the system named is OCI-AML3. As to the kind of experiment: Anti-proliferation assay. Type of experiment: cell-based, human.
A further experiment deals with SKM-1. As to the kind of experiment: Anti-proliferation assay. Type of experiment: cell-based, human. As to conditions: SKM-1, AML; 72 hours.
For the next experiment, the system named is NOMO-1. Put plainly: Anti-proliferation assay. The format is cell-based, human.
A further experiment relates to NB4. Put plainly: Anti-proliferation assay. The format is cell-based, human. The note with it: NB4, AML; 72 hours.
A further experiment has as its system HEL. Put plainly: Anti-proliferation assay. Type of experiment: cell-based.
The subject of the next experiment is U937. As to the kind of experiment: Anti-proliferation assay. Type of experiment: cell-based. The note with it: U937, AML; 72 hours.
For another experiment, the system named is NALM6. Put plainly: Anti-proliferation assay. The format is cell-based, human. The note with it: NALM6, ALL; 72 hours.
In the next experiment the test system is MEC-1. Put plainly: Anti-proliferation assay. Type of experiment: cell-based. As to conditions: MEC-1, CLL; 72 hours.
A further experiment has as its system MEC-2. Put plainly: Anti-proliferation assay. The format is cell-based. As to conditions: MEC-2, CLL; 72 hours.
For a further experiment, the system named is Hs 505.T. Put plainly: Anti-proliferation assay. The format is cell-based. The note with it: CLL, 72 hours.
Another experiment concerns REC-1. Put plainly: Anti-proliferation assay. The note with it: REC-1, MCL; 72 hours. Type of experiment: cell-based.
The next experiment deals with Ramos cells. As to the kind of experiment: Signaling pathway effect examination. Type of experiment: cell-based. The method, boiled down: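 Ramos cells in RPMI with 10% FBS were treated with serially diluted test compound for 4 h. Cells were then harvested and lysed, and phosphorylation in the lysates was assessed by western blotting.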
Another experiment concerns mTOR. The note with it: read-out: IC50, mTOR; biochemical; cited from earlier work.
Another experiment has as its target MNK1 (Homo sapiens, UniProt Q9BUB5). As to conditions: cited from earlier work.
A further experiment concerns the target BTK (Homo sapiens, UniProt Q06187). The note with it: cited from earlier work.

A value given as a limit tells only on which side of the number the result lay.

This is an account of results in paper PMC4987129 (Leukemia, 2015).

BTK, sequence (Q06187 whole entry): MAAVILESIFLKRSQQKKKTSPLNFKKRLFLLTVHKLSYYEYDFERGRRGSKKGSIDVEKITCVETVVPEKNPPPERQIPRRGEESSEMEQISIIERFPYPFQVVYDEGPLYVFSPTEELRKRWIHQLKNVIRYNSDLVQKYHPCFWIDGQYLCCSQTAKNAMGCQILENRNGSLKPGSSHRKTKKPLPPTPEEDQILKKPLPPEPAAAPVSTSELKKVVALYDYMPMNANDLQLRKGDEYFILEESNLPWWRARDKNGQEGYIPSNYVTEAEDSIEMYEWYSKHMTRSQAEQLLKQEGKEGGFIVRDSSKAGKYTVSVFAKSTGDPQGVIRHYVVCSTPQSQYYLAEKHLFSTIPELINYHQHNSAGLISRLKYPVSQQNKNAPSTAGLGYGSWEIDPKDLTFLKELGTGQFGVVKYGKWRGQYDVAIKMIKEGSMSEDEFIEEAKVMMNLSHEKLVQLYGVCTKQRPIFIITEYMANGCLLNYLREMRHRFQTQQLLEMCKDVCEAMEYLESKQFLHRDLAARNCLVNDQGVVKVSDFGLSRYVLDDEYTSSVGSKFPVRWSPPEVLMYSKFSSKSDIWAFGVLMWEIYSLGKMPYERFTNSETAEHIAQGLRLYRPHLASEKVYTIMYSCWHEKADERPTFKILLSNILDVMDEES
MNK1, sequence (Q9BUB5 1-424 isoform Q9BUB5-2): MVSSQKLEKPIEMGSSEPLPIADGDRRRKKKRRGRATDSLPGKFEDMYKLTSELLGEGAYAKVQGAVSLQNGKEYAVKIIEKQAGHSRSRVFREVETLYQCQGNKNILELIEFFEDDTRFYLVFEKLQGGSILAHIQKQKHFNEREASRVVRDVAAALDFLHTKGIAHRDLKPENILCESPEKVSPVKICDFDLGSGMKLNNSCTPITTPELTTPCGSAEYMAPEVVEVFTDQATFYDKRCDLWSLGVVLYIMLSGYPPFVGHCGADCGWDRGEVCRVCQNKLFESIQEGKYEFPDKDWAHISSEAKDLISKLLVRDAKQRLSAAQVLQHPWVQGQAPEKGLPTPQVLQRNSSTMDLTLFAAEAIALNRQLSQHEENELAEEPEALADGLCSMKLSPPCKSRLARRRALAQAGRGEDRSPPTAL

For the compound `C=CC(=O)Nc1cc(-n2c(=O)ccc3cnc4ccc(-c5ccc(NS(C)(=O)=O)cc5)cc4c32)ccc1C` [BMX-IN-1], in the experiment with cancer cell lines, the “anti-proliferation activity in comparison to QL-X-138” value is given as “weaker anti-proliferation activity”.
As to `CC(=O)C1=C(O)C=C2Oc3c(C(N)=O)c(O)cc(O)c3[C@]2(C)C1=O` [Cercosporamide], the concentration for 50% growth inhibition (GI50) in the experiment on RV-1 (RV-1, Prostate, 72 hours) was more than 10 µM; in the experiment on DU-145 (DU-145, Prostate, 72 hours) it was more than 10 µM; with HCT-116 (HCT-116, Colon, 72 hours), more than 10 µM; in the experiment on HeLa (Cervical, 72 hours), more than 10 µM; with K562 (K562, CML, 72 hours) it was more than 10 µM; with TMD8 (TMD8, DLBCL, 72 hours), more than 10 µM. The GI50 in the experiment with U2932 (U2932, DLBCL, 72 hours) was more than 10 µM; in the experiment on Ramos, more than 10 µM; in the experiment on OCI-AML3 (OCI-AML3, AML, 72 hours), more than 10 µM; in the experiment on SKM-1, more than 10 µM; in the experiment with NOMO-1 (NOMO-1, AML, 72 hours), more than 10 µM; in the experiment with NB4 it was more than 10 µM. In addition, the GI50 with HEL (AML, 72 hours) is more than 10 µM; in the experiment with U937, 3.9 µM; in the experiment with NALM6, more than 10 µM; in the experiment on MEC-1, more than 10 µM; in the experiment with MEC-2, more than 10 µM; in the experiment on Hs 505.T it was more than 10 µM. Further, in the experiment on REC-1, the GI50 was more than 10 µM. In addition, the “effect on MNK phosphorylation” value in the experiment with Ramos cells (4 hours) was “did not affect”. In addition, the “effect on phosphorylation of eIF4E S209” value with Ramos cells (at a concentration of 1 μM) is “suppressed”.
On to `C=CC(=O)N1CCC[C@@H](n2nc(-c3ccc(Oc4ccccc4)cc3)c3c(N)ncnc32)C1` [PCI-32765], for which the GI50 was more than 10 µM in the experiment with RV-1 (RV-1, 72 h); more than 10 µM in the experiment on DU-145 (Homo sapiens, DU-145, 72 h); more than 10 µM in the experiment with HCT-116 (Homo sapiens, HCT-116, 72 h); more than 10 µM with HeLa (Homo sapiens, 72 h); more than 10 µM in the experiment on K562 (Homo sapiens, K562, 72 h); 0.002 µM in the experiment on TMD8 (Homo sapiens, TMD8, 72 h). The GI50 with U2932 (Homo sapiens, U2932, 72 h) was more than 10 µM; in the experiment on OCI-AML3 (Homo sapiens, OCI-AML-3, 72 h), more than 10 µM; in the experiment on NOMO-1 (Homo sapiens, NOMO-1, 72 h), more than 10 µM; with HEL (Homo sapiens, 72 h), 4 µM. Moreover, the “effect on MNK phosphorylation” value in the experiment with Ramos cells (4 hours) is listed as “did not affect”. For the same compound, the “effect on phosphorylation of PLCγ2 Y1217” value in the experiment on Ramos cells (4 hours) was “strongly blocked”.
For `Nc1ccc(-c2ccc3ncc4ccc(=O)n(-c5cccc(C(F)(F)F)c5)c4c3c2)cn1` [Torin2, 9-(6-aminopyridin-3-yl)-1-(3-(trifluoromethyl)phenyl)benzo[h][1,6]naphthyridin-2(1H)-one], in the experiment on mTOR, the IC50 is 0.00025 µM. Also, at MNK1, the “activity against MNK1” value is on record as “no apparent activity”. Further, on BTK, the “activity against BTK” value is on record as “no apparent activity”.
